Published values of several laboratories.
Each line is one published result; the experiments were not run side by side.
Target: Serine/threonine-protein kinase 33 (STK33, Homo sapiens, UniProt Q9BYT3)

Structure (SMILES) | assay | conditions | remaining binding
CO[C@@H](C)c1c(Nc2ccc([C@H](N(C)C(=O)C3CCS(=O)(=O)CC3)C(F)(F)F)cc2)cnc2cc(Cl)nn12 | cell-free assay, competition with immobilised ligand | 1 µM | 51%
CN(CCCC(F)(F)F)c1nccc(-c2cnn3ncccc23)n1 | binding | 1 µM | 100%
COc1ncc2cc3ccccc3nc2c1C#N | cell-free assay, competition with immobilised ligand | 5 µM | 91%
CC(=O)N1CCC(c2ccc(C(=O)NC3=NCCN3)cc2C(F)(F)F)CC1 | cell-free assay, competition with immobilised ligand | 1 µM | 100%
CC1CCCN1c1nccc(-c2cnn3ncccc23)n1 (centres unmarked) | binding | 1 µM | 100%
CC1=C(C#N)C(c2ccc3c(c2)c(NC(=O)c2ccccc2C)nn3C)C(C#N)=C(C)N1 | cell-free assay, competition with immobilised ligand | 1 µM | 100%
O=C(c1ccc(Nc2ncc(Cl)c(-c3cc4ccccc4s3)n2)cc1)N1CCC(N2CCCC2)CC1 | binding, competition with immobilised ligand | 1 µM | 38%
c1cncc(-c2cccc(Nc3nccc(NC4CCCCC4)n3)c2)c1 | binding, competition with immobilised ligand | 10 µM | 44%
CN(C)c1nccc(-c2cnn3ncccc23)n1 | binding | 1 µM | 75%
C=CC(=O)N1CCC(C(=O)NCC(=O)N2CCN(c3nc(-c4cnc(N)nc4C(F)F)nc(N4CCOCC4)n3)CC2)CC1 | binding, competition with immobilised ligand | 1 µM | 100%
CN([C@@H]1CCc2c(CC(=O)O)c3ccccc3n2C1)S(=O)(=O)c1ccc(F)cc1 | cell-free assay, competition with immobilised ligand | 1 µM | 100%
Nc1ncc2c(n1)-c1c([nH]c3ccc(C#CC4CC4)cc13)CCCC2 | binding, competition with immobilised ligand | 1 µM | 100%
CC1=C(C#N)[C@@H](c2ccc3[nH]nc(C)c3c2)C(C#N)=C(c2ccc(Cl)cc2)N1 | cell-free assay, competition with immobilised ligand | 1 µM | 90.9%
O=C(NCC1CCOCC1)c1n[nH]cc1NC(=O)c1c(F)cccc1F | binding, competition with immobilised ligand | 1 µM | 79%
C[C@@H]1CCN(c2nccc(-c3cnn4ncccc34)n2)C1 | binding | 1 µM | 88%
CCN1CCN(Cc2ccc(C(=O)Nc3ccc(C)c(Oc4ccc5c(c4)CC(=O)N5)c3)cc2C(F)(F)F)CC1 | binding, competition with immobilised ligand | 1 µM | 100%
CN(c1ccnc(CNc2nc(Nc3ccc4c(c3)CC(=O)N4)ncc2C(F)(F)F)n1)S(C)(=O)=O | cell-free assay, competition with immobilised ligand | 1 µM | 15%
N[C@@H]1CCN(c2nccc(-c3cnn4ncccc34)n2)C1 | binding | 1 µM | 100%
COc1cnc(Nc2cccc(S(N)(=O)=O)c2)nc1N1CCN(c2ccccc2)C(=O)C1 | binding, competition with immobilised ligand | 1 µM | 93%
O=C(c1ccc(Nc2nccc(-c3cc4ccccc4s3)n2)cc1)N1CCC(N2CCCC2)CC1 | binding, competition with immobilised ligand | 1 µM | 100%
c1cnn2ncc(-c3ccnc(N4CCC45COC5)n3)c2c1 | binding | 1 µM | 100%
CNC(=O)c1ccc(Nc2ncc(C(F)(F)F)c(NCc3nccnc3N(C)S(C)(=O)=O)n2)cc1 | cell-free assay, competition with immobilised ligand | 0.1 µM | 68%
O=C(c1ccc(Nc2ncc(Cl)c(-c3ccc(Cl)s3)n2)cc1)N1CCC(N2CCCC2)CC1 | binding, competition with immobilised ligand | 1 µM | 56%
